A short description of data set [1]: Lipophilicity, log D of the compound. The note with it: octanol/water. Type of data set: physicochemical. A digest of the protocol: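 LogD was either measured or calculated with an internal logD model.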
Data set [2] in a line: Oral bioavailability in rat. The format is ADME, organism-based. The note with it: in vivo.
Data set [3] is described as follows: Permeability in RRCK cells. The note with it: dog, MDCK; read-out: permeability. The format is ADME, cell-based, Canis lupus familiaris, MDCKII-LE. A digest of the protocol: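 Transcellular permeability across Ralph Russ canine kidney (RRCK) cell monolayers, reported as x10^-6 cm/sec.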
Data set [4] in a line: Solubility of the compound at pH 6.5. The format is physicochemical. The note with it: buffer.
Data set [5] can be described thus: Volume of distribution at steady state in rat. The note with it: in vivo, read-out: Vdss. Type of data set: ADME.
Data set [6] can be described thus: Volume of distribution at steady state in dog. Type of data set: ADME, Canis lupus familiaris. The note with it: in vivo, read-out: Vdss.
A short description of data set [7]: Oral bioavailability in dog. Type of data set: ADME, organism-based, Canis lupus familiaris. The note with it: in vivo.

Converted amounts (≈) assume the structure as drawn.

`CCn1cnc2c(-c3ccc(F)c(-c4ccc(S(=O)(=O)C5CC5)cc4OC)c3)cnnc21` yielded a logD in data set [1] of 2.7. On the same count and under the same terms, with `CCn1cnc2c(-c3ccc(Cl)c(-c4ccc(S(=O)(=O)CC)cc4OC)c3)cnnc21` the figure was 3.1; with `CCn1cnc2c(-c3ccc(F)c(-c4ccc(S(=O)(=O)CC)cc4)c3)cnnc21`, 2.9; with `CCn1cnc2c(-c3ccc(F)c(-c4ccc(S(C)(=O)=O)cc4OC)c3)cnnc21`, 2.5.

In data set [1], `CCn1cnc2c(-c3ccc(F)c(-c4ccc(S(=O)(=O)C(C)C)cc4OC)c3)cnnc21` displayed a log distribution coefficient (logD) of 3. For the molecule `CCn1cnc2c(-c3ccc(F)c(-c4ccc(S(=O)(=O)CC)cc4F)c3)cnnc21`, the pH-dependent lipophilicity (logD) in data set [1] worked out at 2.6. The same measure, in the same setting: with `CCn1cnc2c(-c3ccc(F)c(-c4ccc(S(=O)(=O)C5COC5)cc4OC)c3)cnnc21` the figure was 2.2; with `CCn1cnc2c(-c3ccc(F)c(-c4ccc5c(c4)C(=O)N(C)C5)c3)cnnc21`, 2.6; with `CCn1cnc2c(-c3ccc(F)c(-c4cccnc4)c3)cnnc21`, 2.6. In data set [1], `CCS(=O)(=O)c1ccc(-c2cc(-c3cnnc4c(OC)cnn34)ccc2F)cc1` returned a pH-dependent lipophilicity (logD) of 2.8. `CCn1cnc2c(-c3ccc(F)c(-c4ccc(S(=O)(=O)CC)cc4Cl)c3)cnnc21` gave a logD in data set [1] of 3.2. Same read-out and setting: with `Cc1cc(-c2cc(-c3cnnc4c3ncn4C(C)C)ccc2F)ccn1` the figure was 3.1; with `CC(=O)N1CC(Oc2cc(-c3cnnc4c3ncn4C(C)C)ccc2F)C1`, 1.6. The same measure, in the same setting: with `CCc1cnn2c(-c3ccc(F)c(-c4ccc(S(=O)(=O)CC)cc4)c3)cnnc12` the figure was 3.5; with `CCn1cnc2c(-c3ccc(F)c(-c4cccc(C(=O)NC)c4)c3)cnnc21`, 2.8; with `CCn1cnc2c(-c3ccc(F)c(Oc4cccc(S(=O)(=O)CC)c4)c3)cnnc21`, 2.3. Still for that read-out and setting: with `CCn1cnc2c(-c3ccc(F)c(OCc4ccccn4)c3)cnnc21` the figure was 2.5; with `CCn1cnc2c(-c3ccc(F)c(Oc4cnc(C#N)nc4)c3)cnnc21`, 2. In data set [1], `CCn1cnc2c(-c3ccc(F)c(Oc4ccnc(C)c4)c3)cnnc21` returned a pH-dependent lipophilicity (logD) of 2.6. The same measure, in the same setting: with `CC(C)n1cnc2c(-c3ccc(F)c(Oc4ccc(C#N)cn4)c3)cnnc21` the figure was 2.7; with `CCn1nnc2c(-c3ccc(F)c(-c4ccc(S(=O)(=O)CC)cc4)c3)cnnc21`, 3.3. Molecule `CCn1cnc2c(-c3ccc(F)c(-c4ccc5c(c4)CN(C)C5=O)c3)cnnc21` displayed a logD in data set [1] of 2.7.

`CCn1cnc2c(-c3ccc(F)c(Oc4ccc(C#N)cn4)c3)cnnc21`: the log distribution coefficient (logD) in data set [1] stood at 2.3.

`N#Cc1ccc(Oc2cc(-c3cnnc4c3ncn4C3CC3)ccc2F)nc1` displayed a logD in data set [1] of 2.3.

In data set [1], `CCn1cnc2c(-c3ccnc(OC)c3)cnnc21` displayed a logD of 1.5.

In the case of `CCn1cnc2c(-c3ccc(F)c(-c4cc(C(=O)NC)ccc4F)c3)cnnc21`, the logD in data set [1] was determined as 3. Same read-out and setting: with `CCn1cnc2c(-c3ccc(F)c(-c4ccc(C(=O)N(C)C)cc4)c3)cnnc21` the figure was 2.5.

In turn, `CCc1cnn2c(-c3ccc(F)c(-c4ccc(S(=O)(=O)CC)cc4)c3)ccnc12` gave a pH-dependent lipophilicity (logD) in data set [1] of 3.9. As for `CCn1cnc2c(-c3ccc(F)c(-c4cc5c(cc4OC)C(=O)N(C)C5)c3)cnnc21`, the logD in data set [1] is 2.6. Also, the bioavailability was found to be 76% in data set [2] and 43% in data set [7]. Also, the Papp in data set [3] turned out to be 21 ×10⁻⁶ cm/s. For the same molecule, the concentration in solution in data set [4] (solubility) was 15 µM (≈ 6.26 µg/mL). Further, the results for the Vd in data set [5] and in data set [6] were 0.55 L/kg and 2.61 L/kg, respectively. Turning to `Cc1cc(-c2cc(-c3cnnc4c3ncn4C3CC3)ccc2F)ccn1`, in data set [1], the log distribution coefficient (logD) is 2.9. The same measure, in the same setting: with `CCn1cnc2c(-c3ccnc(Oc4cccc(S(=O)(=O)CC)c4)c3)cnnc21` the figure was 1.6; with `CCn1cnc2c(-c3ccnc(Oc4ccccc4)c3)cnnc21`, 2.6; with `CCOc1cc(S(=O)(=O)CC)ccc1-c1cc(-c2cnnc3c2ncn3CC)ccc1F`, 3.3. `CCn1cnc2c(-c3ccc(F)c(-c4ccc(S(=O)(=O)CC)cc4OC)c3)cnnc21` [DARIGABAT] returned a logD in data set [1] of 2.7. Also, the figures for the bioavailability in data set [2] and in data set [7] were 99% and 130%, respectively. For the same molecule, the Papp in data set [3] came out at 17 ×10⁻⁶ cm/s. The solubility in data set [4] amounted to 95 µM (≈ 41.8 µg/mL). Further, the Vd in data set [5] came out at 2.1 L/kg; in data set [6], 3.4 L/kg.

As a reminder, the logD is lipophilicity at a set pH, counting ionised and neutral species. The solubility is how much of the substance goes into solution per volume. Read a high solubility as much dissolved substance.

These data come from ChEMBL document CHEMBL4350959, “Design and Identification of a Novel, Functionally Subtype Selective GABAA Positive Allosteric Modulator (PF-06372865)” (J Med Chem, 2019).
